Experimental data from PMC9041360 (RSC Advances, 2021).
Like-named read-outs stand apart in the source and are kept apart here.

How the values were obtained:
[1] = test system: HeLa cells; assay: Membrane damage by LDH leakage; format: cell-based, human
Summary of the method: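 HeLa cells were seeded at 1 × 10^4 per well. At 30 min, 45 min, 1, 2, 3 and 6 h after treatment, LDH release was measured with the CytoTOX One membrane-integrity kit. Lysis solution gave maximum leakage. Fluorescence (ex 560/em 590) was expressed as percent of maximum LDH leakage.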

[2] = test system: HeLa cells; assay: Cellular morphology by light microscopy; format: cell-based, human; conditions: 48 h of exposure, concentrations from 2.5 to 20 μM
Summary of the method: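 HeLa cells in RPMI were seeded at 5 × 10^3 cells per well on poly-D-lysine-coated glass-bottom imaging plates. Next day they were treated with 20, 5 or […] μM test compound. Live-cell imaging used an inverted microscope with an incubation chamber supplied with 5% CO2 and a 100× oil objective. Images were taken after 48 h of treatment.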

[3] = test system: Aspergillus fumigatus (BCC020_2845); assay: Antifungal activity, broth two-fold microdilution; format: cell-based; conditions: 30 °C, 48 h, tested 75 to 0.036 μM; NA = no activity at 75 μM
Summary of the method: (§1)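 Two-fold broth microdilution per CLSI M100-S20. Compounds were serially diluted from 75 to 0.036 μM in Mueller Hinton broth with 2% glucose. Inoculum from an overnight culture, about 5 × 10^5 CFU mL−1 final. Incubated aerobically at 30 °C for 48 h. Solvent control: medium with 50% DMSO in methanol. Fluconazole (32 to 0.0625 μg mL−1) served as positive control. MIC was the lowest concentration showing some growth inhibition. Triplicate.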

[4] = Lipid bilayer experiments; conditions: planar DOPC/DOPE membranes, 50 mV
Summary of the method: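 Black lipid bilayers were painted from 3% (w/v) DOPC/DOPE 2:1 (w/w) in n-decane/butanol 9:1 across a 0.5 mm aperture. Both compartments held 10 mM Tris, 1 M KCl, pH 7.4, at 25 °C. Test compound (5 or 10 μM) was added to the cis side. Current was recorded with Ag/AgCl electrodes at 50 mV, cis positive, with traces of 120 s.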

[5] = test system: HeLa cells; assay: Cytotoxicity testing using MTT, dose–response; format: cell-based, human
Summary of the method: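 HeLa cells grown in RPMI 1640 with 10% FBS, 2 mM L-glutamine and 1% antibiotics at 37 °C, 5% CO2. Seeded at 10 × 10^3 cells per well and left to adhere overnight. The whole medium was replaced with test compound in medium for 48 h. MTT (4 mg mL−1 in PBS) was added for 4 h, then cells were centrifuged and formazan dissolved in DMSO. Absorbance at 590/640 nm. Viability given as percent of untreated control.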

[6] = test system: HeLa cells; assay: Recovery experiments; format: cell-based, human; conditions: 5 and 10 μM, exposure 1–8 h, then 48 h recovery, MTT
[7] = test system: Saccharomyces cerevisiae P23; assay: Membrane permeabilization assay; format: cell-based; conditions: S. cerevisiae, 5 and 10 μM
Summary of the method: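 S. cerevisiae P23 was grown aerobically in YEPG at 30 °C to mid-log phase (OD450 about 0.5). Cells were harvested, washed and resuspended to OD450 about 0.2 in 0.15 M citrate–phosphate buffer, pH 6.0, with 0.5% glucose and 10 μM propidium iodide. Test compound was added at 1, 5 or 10 μM final. PI uptake was followed as fluorescence (ex 515/em 620) at 25 °C. Controls: 10 μM melittin (positive) and buffer (baseline). Two sets of experiments, with no background subtraction.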

[8] = test system: Alternaria alternata (BCC020_0609); assay: Antifungal activity, broth two-fold microdilution; format: cell-based; conditions: 30 °C, 48 h, tested 75 to 0.036 μM; NA = no activity at 75 μM
Summary of the method: as §1

[9] = test system: HeLa cells; conditions: read-out: IC50 cytotoxicity against HeLa cells; HeLa cells ref 40; cited from earlier work

Substance	LDH leakage (in words) ([1]; early time points up to 2 h)	LDH accumulated in the medium, % of positive control ([1]; only after 3 h)	cellular morphology (in words) [2]	MIC A. fumigatus [3]	pore-forming activity / membrane permeabilization (in words) ([4]; 5 μM)	typical transmembrane electrical current ([4]; 10 μM)	reduction of cell viability / inhibition ([5]; MTT, 48 h, at higher concentrations (5–20 μM))	IC50 ([5]; read-out: IC50 against HeLa cells (MTT assay), 48 h treatment)	cell viability after compound washout and recovery (in words) [6]	membrane permeabilization, PI entry into yeast cells (in words) [7]	MIC A. alternata [8]	IC50 [9]
minutissamide A [Compound 1]	No LDH leakage	up to 30%	cell shrinkage and membrane rupture	37.5 µM	almost completely inactive	about 10 pA	70%	2800 nM	easily tolerated by the cells for the first two hours	No membrane disruption was detectable	75 µM	–
Iturin A	–	–	–	–	–	–	–	–	–	–	–	1730 nM
